Key:
[1] = in vivo; cited from earlier work
[2] = in vivo; cited from earlier work; remark: listed apart in the source
[3] = single agent; cited from earlier work
p-ERK = p-ERK immunohistochemistry; format: in vivo, human; details: run-in and concurrent arms combined; H-score over 50 positive
In short: (§1)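 Tumour biopsies from the expansion cohort (20 patients with metastatic irinotecan- and oxaliplatin-refractory CRC on MEK inhibitor plus Wnt-modulator combination); two core biopsies per patient, taken pre- and post-treatment. IHC with hematoxylin counterstain; brown membrane/cytoplasmic staining was scored positive. H-score (0–300) was derived from the proportion and intensity of stained tumour cells in the predominant compartment. Values over 50 were positive, and results were summarised descriptively.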

FZD1/2 = FZD1/2 immunohistochemistry; format: in vivo, human; details: run-in and concurrent arms combined; H-score over 50 positive
In short: as §1

[4] = Plasma pharmacokinetics in patients; format: in vivo, human
[5] = system: advanced BRAF V600E or V600K mutated melanoma; details: single agent, cited from earlier work

| SMILES | mean half-life (t½) [1] | Visual changes, patients [2] | dose limiting toxicity [2] | Recommended Phase II Dose (RP2D) [3] | patients positive for p-ERK post-treatment (p-ERK) | patients positive for FZD1/2 post-treatment (FZD1/2) | difference in pharmacokinetics of selumetinib given alone versus with CsA ([4]; day -7 vs C1D1) | Cmax ([4]; human, plasma, oral) | Cmax ([4]; human, plasma, oral, 75 mg) | half-life ([4]; human, plasma, oral, 75 mg) | median progression-free survival ([5]; vs 1.5 in comparator, p < 0.001) | 6-month survival rate ([5]; vs 67% in comparator) |
| --- | --- | --- | --- | --- | --- | --- | --- | --- | --- | --- | --- | --- |
| Cn1cnc2c(F)c(Nc3ccc(Br)cc3Cl)c(C(=O)NOCCO)cc21 [selumetinib] | 5 to 8 h | 12% | grade 3 acneiform rash and pleural effusion | 100 mg BID | 14 out of 15 | 11 out of 15 | no substantial difference | 1250 ng/mL | 1550 ng/mL | 6.4 h |  |  |
| CC(=O)Nc1cccc(-n2c(=O)n(C3CC3)c(=O)c3c(Nc4ccc(I)cc4F)n(C)c(=O)c(C)c32)c1 [trametinib] |  |  |  |  |  |  |  |  |  |  | 4.8 mos | 81% |
